Assay outcomes: PubChem BioAssay, The Scripps Research Institute Molecular Screening Center
This is a sample that favours compounds with a hit; in the whole collection about 4.6% have one here.
GPR7 antag = antagonists of human GPR7 (neuropeptides B/W receptor 1); hit rate 1.1% among 290,000; AID 1861; inhibition, % at 4.4 µM; GPR7-expressing cells, fluorescence antagonist assay; in the data active means inhibition above about 16%, passing the limit was not always enough;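 further: cells stimulated with the agonist NPW; 0% = agonist with vehicle and 100% = vehicle without agonist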
TAAR1 agonist = human TAAR1 agonism. AID 624467. Q96RJ0. CHO RD-HGA16 TAAR1, Fluo-8 calcium fluorescence; vehicle wells 0%, saturating PEA agonist 100%. hit rate 0.99% among 360,000. activation, % at 3 µM;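 active means activation above the mean activation of all test compounds in the run plus 3 SD, cut at about 38% in these data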
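Signal – calcium-sensitive Fluo-8 signal, excitation 470-495, emission 515-575 nm · System – RD-HGA16 (CHO) cells co-expressing Gα16 and hTAAR1 · Incubation – 17-24 h seeding, 75 min 37 °C dye, 30 min RT · Compound dosing – 3 µM single concentration · Repeats – no replicates (n 1)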
OX1R antag-1 = OX1R (human) antagonism; O43613; OX1R-expressing cells, FRET antagonist read-out; inhibition, % at 6.6 µM; hit rate 1.8% among 330,000; AID 485270; in the data active means inhibition mostly above about 38%, no sharp cut-off; inactive means mostly below about 40%;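 further: 0% = agonist challenge alone and 100% = reference antagonist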
Target sequence (O43613 whole entry, looked up): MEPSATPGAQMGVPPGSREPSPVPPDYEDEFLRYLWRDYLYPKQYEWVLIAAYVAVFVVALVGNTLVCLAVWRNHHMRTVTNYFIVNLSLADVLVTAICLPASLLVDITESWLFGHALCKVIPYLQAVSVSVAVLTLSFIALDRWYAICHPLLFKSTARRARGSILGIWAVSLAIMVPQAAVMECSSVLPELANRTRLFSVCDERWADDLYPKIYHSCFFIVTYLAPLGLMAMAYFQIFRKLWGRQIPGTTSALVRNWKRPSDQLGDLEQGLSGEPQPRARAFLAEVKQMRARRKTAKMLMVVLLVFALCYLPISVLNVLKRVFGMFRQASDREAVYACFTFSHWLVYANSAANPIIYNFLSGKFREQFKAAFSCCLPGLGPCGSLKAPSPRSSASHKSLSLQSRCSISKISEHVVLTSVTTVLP
OX1R antag-2 = human HCRTR1 antagonism; inhibition, % at 5 µM; O43613; hit rate 0.43% among 330,000; AID 434989; CHO/OX1R cells, Fluo-8 calcium fluorescence, orexin A;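 active means inhibition above its plate's threshold, mean inhibition of all tested compounds on the plate plus 3 SD, cut at about 37% in these data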;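 further: 0% = orexin A challenge wells and 100% = SB-334867-A antagonist wells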
CHO parental Ca = counter-screen: ATP calcium response change in parental CHO cells | parental CHO-K1, ATP-induced calcium, Fluo-8 fluorescence | inhibition, % at 5.6 µM | hit rate 0.63% among 330,000 | AID 463079;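 active means inhibition above that plate's mean sample inhibition plus 3 SD, cut at about 26% in these data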;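 further: 0% = ATP-challenged DMSO wells and 100% = DMSO wells without ATP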
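Assay system – parental CHO cells · Reagent – ATP stimulus · Detection – intracellular calcium via Fluo-8 no-wash fluorescent dye · Evaluation – percent inhibition of ATP-evoked calcium rise, normalized to controls · Controls – ATP wells versus no-ATP DMSO wells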
TAAR1 antagonist = antagonists of human TAAR1; Q96RJ0; CHO RD-HGA16 TAAR1, Fluo-8 calcium fluorescence, antagonist; inhibition, % at 3 µM; hit rate 1.5% among 360,000; AID 624466;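 active means inhibition above a per-plate cutoff, the mean inhibition of test compounds on that plate plus 3 SD, cut at about 49% in these data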;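 further: 0% = DMSO plus EC80 beta-PEA response and 100% = DMSO alone without agonist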
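Test system – hTAAR1-expressing CHO RD-HGA16 cells, Gα16-coupled · Also added – β-PEA at EC80 concentration, post-compound challenge · Compound – 3 µM, single point · Incubation – dye loading 75 min at 37 °C, then 30 min room temperature · Measured by – Fluo-8 intracellular calcium dye fluorescence, real-time kinetic reads · Benchmarks – vehicle and agonist controls · Replicates – singlicate, one well per test compound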
An asterisk follows results filed as active; / = no result given.

SMILES	GPR7 antag	TAAR1 agonist	OX1R antag-1	OX1R antag-2	CHO parental Ca	TAAR1 antagonist
O=C(CC1C[C@H](C(=O)N2CCCCC2)[C@@]2(CCc3ccccc3)c3[nH]c4ccccc4c3CCN2C1=O)NCCc1ccccn1 (some centres undefined)	/	4	/	/	/	-33
O=C1CC(N2CCN(S(=O)(=O)c3cccc(C(F)(F)F)c3)CC2)C(=O)N1Cc1ccccc1 (centres undefined)	25*	11	16	-8	-12	14
COc1cc(/C=C(/C#N)c2nc3ccccc3[nH]2)ccc1OCc1ccc(C(=O)O)o1	2	4	19	-7	-9	7
COc1ccc(COc2cc(-c3cccc(OC)c3)nc3ccc(NC(C)=O)cc23)cc1	5	5	28	-9	-8	59*
Cc1ccc(Nc2ccc3nonc3c2[N+](=O)[O-])cc1	4	2	64*	-7	-17	-3
CC1CCCN(CCCNC(=O)C2CCC(CNS(=O)(=O)c3cccc4nsnc34)CC2)C1 (centres undefined)	-6	/	48*	1	-7	/
CCOC(=O)c1cc([N+](=O)[O-])sc1NC(=O)CC	-8	-2	61*	-14	-8	-10
O=C(NC(C(=O)N1CCCC1C(=O)NC1CCCC1)c1ccccc1)c1cccs1 (centres undefined)	/	2	/	/	/	1
O=C(/C=C/c1ccc(Cl)cc1)Nc1ccc(N2CCOCC2)cc1	-7	0	20	-20	-13	-8
CCN(CC)C(=O)CSc1nnc2c3ccccc3n(C)c2n1	-5	3	26	-15	-7	-8
CCOc1ccccc1CNC(=O)c1ccc(Sc2ccc(Cl)cc2)c(NC(C)=O)c1	-7	2	18	-18	-27	12
O=C(CN1CCN(c2cccc(Cl)c2)CC1)NCc1ccccc1	-3	0	5	-29	-17	-14
CNC(=O)CC1C(=O)N(Cc2ccccc2)C(=S)N1NC(=O)c1cccc(F)c1 (centres undefined)	21	10	32	-4	-10	21
COC(=O)c1sccc1-c1ccc(C(=O)Nc2cccc(Cl)c2)o1	0	7	74*	13	14	-5
COc1ccc(CNCC(O)COc2ccc(C(C)(C)c3ccccc3)cc2)cc1 (centres undefined)	16	41*	-9	-9	36*	5
Cc1cccc(NC(=O)c2sc3nc4c(c(-c5cccs5)c3c2N)CN(C)CC4)c1	-2	3	76*	-13	-12	-8
Cc1sc2ncnc(N3CCC(C(=O)N(C)CC(=O)Nc4ccc(Cl)c(C(F)(F)F)c4)CC3)c2c1C	/	7	26	-24	6	39
CC(=O)Nc1ccc(CN(C)c2c(C)nc3ccc(C(=O)NCCCN4CCCC4=O)cn23)cc1	/	3	/	/	/	5
COc1cccc(CNc2cccc3cccnc23)c1O	-7	10	54*	-17	13	6
Fc1ccc(COc2ccc(-c3nnco3)cc2)c(Cl)c1	-8	15	13	-21	-6	0
COc1cccc(NC(=O)Cn2c3ccccc3c3nc4n(c(=O)c32)CCCS4)c1	-4	1	37*	0	-31	-8
Cc1ccc(C(=O)NCC(=O)OCC(=O)c2cc(C)n(Cc3ccco3)c2C)cc1	-3	-2	17	-18	-20	0
COc1ccccc1CCNC(=O)C(=O)NCC1OCCN1S(=O)(=O)c1cc(F)ccc1F (centres undefined)	-4	38*	0	-10	-14	-2
OC(COc1ccccc1)Cn1c2ccccc2c2ccccc21 (centres undefined)	-2	8	11	-7	-4	-19
O=[N+]([O-])c1ccc(N2CCOCC2)cc1O	10	0	42*	-5	-11	6
SMILES	GPR7 antag	TAAR1 agonist	OX1R antag-1	OX1R antag-2	CHO parental Ca	TAAR1 antagonist
CC(=O)c1ccccc1Oc1nc(CN2CCOCC2)nc2scc(-c3cccs3)c12	3	0	44*	12	-23	12
COc1cc(/C=N/NS(=O)(=O)c2ccc(C)c([N+](=O)[O-])c2)cc([N+](=O)[O-])c1O	-10	4	9	2	-8	-8
Cc1ccc(NC(=O)CSc2nc3nc(C)c(Br)cc3[nH]2)cc1F	-10	12	45*	-4	-17	-29
OCc1ccccc1-c1cnc2sc(NCc3ccc(F)cc3)nn12	/	4	/	/	/	-11
Cc1csc(NC(=O)c2ccc(OCC3CCCO3)cc2)n1 (centres undefined)	-14	10	38	-13	3	-21
COc1ccccc1Cc1c(-c2cccc(Br)c2)nc2ccc(Cl)cn12	/	0	/	/	/	-19
N#CCCN(C(=O)COC(=O)c1ccc2ccccc2n1)c1ccccc1	/	13	7	-11	-9	2
c1ccc2c(c1)c1c(c3ccccc32)CN2CCCC2C1 (centres undefined)	/	1	/	/	/	-6
C=CCNc1ncnc2c1ncn2[C@H]1CN(Cc2cccs2)C[C@@H](CO)O1	/	3	/	/	/	-10
CCN(CC)c1ccc(/C=C/c2cccc[n+]2C)c(OC)c1	37	10	65	25	36*	8
CCCOc1ccc(-c2c(C(=O)N/N=C/c3ccc(OCC)cc3)nnn2-c2nonc2N)cc1	-6	16	19	-31	-21	-25
O=C(/C=C/c1ccco1)Nc1ccc2nn(-c3ccccc3)nc2c1	3	0	77*	18	6	-2
CC(C)Cc1cc(C(=O)Nc2cccnc2)no1	18	0	8	-8	-4	-25
NC(=O)c1ccsc1NC(=O)COC(=O)c1cc(=O)[nH]c2ccccc12	/	10	33	-31	-19	50*
COc1ccc2oc(C(=O)OCC(=O)N3CC(C)CC(C)C3)c(C)c2c1 (centres undefined)	/	3	22	-15	-25	16
Cc1ccc(C)c(S(=O)(=O)N2CCCCC2CCNC(=O)C(=O)NC2CC2)c1 (centres undefined)	/	0	35*	-5	-18	-38
O=C(CSc1ccc2ccccc2n1)N1CCC(c2noc3ccc(F)cc23)CC1	-5	8	55*	3	-10	31
COc1ccc(CCCC(=O)NCCc2ccccc2)cc1	-1	-1	/	/	/	-15
COc1ccc(OC)c(S(=O)(=O)N2CCC(C(=O)NC3CCCC3)CC2)c1	-8	0	15	-16	-4	-15
O=c1[nH]c2ccccc2[nH]c1=O	-7	-1	22	-3	-6	-1
COC(=O)N/N=C/c1ccc([N+](=O)[O-])o1	-19	6	56*	-13	-7	-7
O=C(Nc1ccc2c(c1)OCCO2)c1ccc(Br)c(S(=O)(=O)N2CCOCC2)c1	2	18	/	/	/	54*
COc1cccc(-c2cc(C(=O)Nc3ccc(N(C)C(C)=O)cc3)c3cc(Br)ccc3n2)c1	/	8	13	-16	-12	60*
